From ChEMBL document CHEMBL5260851, “Iodinated Choline Transport-Targeted Tracers” (J Med Chem, 2020) come the findings set out here.

Series [1] deals with PC-3. The series is described as follows: Biodistribution in human PC-3 cells xenografted mouse measured after 3 hrs by SPECT method. The class given is ADME, organism-based. The following applies: in vivo. A digest of the protocol: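 Mice carried subcutaneous PC-3 xenografts. Static whole-body SPECT scans of 30 min under 2% isoflurane were run at 1, 3 and 24 h p.i., then a 20 min double CT.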
In general terms: Xenograft models place foreign cells or tissue in a host animal.

For series [2], the system named is PC-3. The series is described as follows: Biodistribution in human PC-3 cells xenografted mouse measured after 3 hrs by PET method. The class given is ADME, organism-based. The following applies: in vivo. The method, boiled down: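 Mice carried subcutaneous PC-3 xenografts (5 × 10⁶ cells, right flank), with tumors at 100–300 mm³. [18F]fluorocholine 5–7 MBq was given retro-orbitally.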

For `CS(=O)(=O)[O-].OCC[N+]1(Cc2cccc([123I])c2)CCCC1`, in the series with PC-3 [1], the Drug uptake result was “Not Active”.

For `C[N+](C)(C[18F])CCO.[Cl-]`, in the series with PC-3 [2], the Drug uptake result is “Not Active”.

Turning to `C[N+](C)(CCO)CCCCCCOc1cccc([123I])c1.[Br-]`, the Drug uptake result in the series on PC-3 [1] is “Not Active”.
